Test results: ChEMBL document CHEMBL1649165, “Activity profile in vitro of micafungin against Spanish clinical isolates of common and emerging species of yeasts and molds” (2009)
Converted amounts (≈) assume the structure as drawn. *1 amine or outer side, *2 acyl side, *3 side chain or, on linkers, in order; H or OH if unused. Where a SMILES comes first, the peptide text is derived from it. Bridges are numbered along the chain shown (N, C = ends). [ ]: non-standard residue; d: D form. The star is where a group is joined. hTyr(3S-OH,4S-OH,3'-OSO3H) = N[C@H](C(=O)O)[C@H](O)[C@@H](O)c1ccc(O)c(OS(=O)(=O)O)c1; Orn(4R-OH,5R-OH) = O=C([C@H](C[C@@H](O)[C@@H](O)N[*:3])N[*:1])[*:2]; Pro(3S-OH,4S-Me) = C[C@H]1CN[C@H](C(=O)O)[C@H]1O; X1 = CCCCCOc1ccc(-c2cc(-c3ccc(C(=O)*)cc3)no2)cc1; Gln(3R-OH) = NC(=O)C[C@@H](O)[C@H](N)C(=O)O; Hyp = O=C(O)[C@@H]1C[C@@H](O)CN1

Key:
Type in all cases: functional
Pichia kudriavzevii = experiment: Antimicrobial activity against Candida krusei by broth microdilution method
Method in brief: (§1)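 Clinical isolates from human patients, tested by broth microdilution using the AFST-EUCAST reference procedure for fermentative yeasts. The MIC was read per that reference method.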

Magnusiomyces capitatus = experiment: Antimicrobial activity against Dipodascus capitatus by broth microdilution method
Aspergillus = experiment: Antimicrobial activity against Aspergillus spp. by broth microdilution method
Method in brief: (§2)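 Clinical mould isolates, tested by broth microdilution using the AFST-EUCAST reference method for filamentous fungi. For echinocandins, the endpoint was the minimum effective concentration: the lowest drug concentration giving aberrant hyphal growth, read with an inverted microscope.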

[1] = Antimicrobial activity against Hormographiella aspergillata by broth microdilution method; conditions: Coprinopsis cinerea
Method in brief: (§3)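 Filamentous fungus clinical isolates tested by the AFST-EUCAST reference broth microdilution method for moulds. For echinocandins, the endpoint was the minimum effective concentration: the lowest drug concentration giving aberrant hyphal growth, read with an inverted microscope.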

Coprinellus domesticus = experiment: Antimicrobial activity against Hormographiella verticillata by broth microdilution method; method in brief: as §3
[2] = tested on: Cladophialophora bantiana; experiment: Antimicrobial activity against Cladophialophora bantiana by broth microdilution method; method in brief: as §2
Clavispora lusitaniae = experiment: Antimicrobial activity against Candida lusitaniae by broth microdilution method; method in brief: as §1
Paecilomyces variotii = experiment: Antimicrobial activity against Paecilomyces variotii by broth microdilution method; method in brief: as §3
[3] = tested on: Kazachstania pintolopesii; experiment: Antimicrobial activity against Candida pintolopesii by broth microdilution method; conditions: Arxiozyma pintolopesii; method in brief: as §1
Aureobasidium pullulans = experiment: Antimicrobial activity against Aureobasidium pullulans by broth microdilution method
Lecythophora hoffmannii = experiment: Antimicrobial activity against Lecythophora hoffmannii by broth microdilution method; conditions: Coniochaeta hoffmannii; method in brief: as §3
Candida orthopsilosis = experiment: Antimicrobial activity against Candida orthopsilosis by broth microdilution method; conditions: Lodderomyces orthopsilosis; method in brief: as §1
Debaryomyces hansenii = experiment: Antimicrobial activity against Candida famata by broth microdilution method; method in brief: as §1
Lomentospora prolificans = experiment: Antimicrobial activity against Scedosporium prolificans by broth microdilution method; method in brief: as §3
Yarrowia lipolytica = experiment: Antimicrobial activity against Yarrowia lipolytica by broth microdilution method
Aspergillus terreus = experiment: Antimicrobial activity against Aspergillus terreus by broth microdilution method; method in brief: as §2
Fusarium solani = experiment: Antimicrobial activity against Fusarium solani by broth microdilution method; method in brief: as §3
Mucor = experiment: Antimicrobial activity against Mucor spp.by broth microdilution method; method in brief: as §3
[4] = tested on: Cunninghamella bertholletiae; experiment: Antimicrobial activity against Cunninghamella bertholletiae by broth microdilution method; method in brief: as §2
[Candida] intermedia = Antimicrobial activity against Candida intermedia by broth microdilution method; conditions: Sungouiella intermedia; method in brief: as §1
Aspergillus flavus = experiment: Antimicrobial activity against Aspergillus flavus by broth microdilution method; method in brief: as §2
Naganishia albida = experiment: Antimicrobial activity against Cryptococcus albidus by broth microdilution method
Method in brief: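 Clinical isolates of nonfermentative yeasts, tested by broth microdilution following EUCAST recommendations. The only change from that method was a minor modification to improve growth.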

Neurospora sitophila = experiment: Antimicrobial activity against Chrysonilia sitophila by broth microdilution method; method in brief: as §2
Beauveria bassiana = experiment: Antimicrobial activity against Beauveria bassiana by broth microdilution method; method in brief: as §2
Kluyveromyces marxianus = experiment: Antimicrobial activity against Candida kefyr by broth microdilution method; method in brief: as §1
Lichtheimia corymbifera = experiment: Antimicrobial activity against Mycocladus corymbiferus by broth microdilution method; method in brief: as §3
Candida albicans = experiment: Antimicrobial activity against Candida albicans by broth microdilution method; method in brief: as §1
Fennellia nivea = experiment: Antimicrobial activity against Aspergillus niveus by broth microdilution method; method in brief: as §2
Nakaseomyces glabratus = experiment: Antimicrobial activity against Candida glabrata by broth microdilution method; method in brief: as §1
Wickerhamomyces anomalus = experiment: Antimicrobial activity against Candida pelliculosa by broth microdilution method; conditions: Hansenula anomala; method in brief: as §1
Hortaea werneckii = experiment: Antimicrobial activity against Hortaea werneckii by broth microdilution method
Candida tropicalis = experiment: Antimicrobial activity against Candida tropicalis by broth microdilution method; method in brief: as §1
Cladosporium = experiment: Antimicrobial activity against Cladosporium spp. by broth microdilution method; method in brief: as §2
Rhizopus arrhizus = experiment: Antimicrobial activity against Rhizopus oryzae by broth microdilution method; method in brief: as §3
[Candida] inconspicua = Antimicrobial activity against Candida inconspicua by broth microdilution method; conditions: Pichia inconspicua; method in brief: as §1
Fusarium equiseti = experiment: Antimicrobial activity against Fusarium equiseti by broth microdilution method; method in brief: as §2
Rhodotorula glutinis = experiment: Antimicrobial activity against Rhodotorula glutinis by broth microdilution method
Method in brief: (§4)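 Nonfermentative yeast clinical isolates (Rhodotorula, Trichosporon) tested by broth microdilution. The EUCAST yeast recommendations were followed strictly, with one minor modification to improve growth. MIC was read as the endpoint.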

Scedosporium apiospermum = experiment: Antimicrobial activity against Scedosporium apiospermum by broth microdilution method; method in brief: as §3
Candida parapsilosis = experiment: Antimicrobial activity against Candida parapsilosis by broth microdilution method; conditions: Lodderomyces parapsilosis; method in brief: as §1
Fusarium proliferatum = experiment: Antimicrobial activity against Fusarium proliferatum by broth microdilution method; method in brief: as §2
Trichosporon asahii = experiment: Antimicrobial activity against Trichosporon asahii by broth microdilution method; method in brief: as §4

In the case of `CCCCCOc1ccc(-c2cc(-c3ccc(C(=O)N[C@H]4C[C@@H](O)[C@@H](O)NC(=O)[C@@H]5[C@@H](O)[C@@H](C)CN5C(=O)[C@H]([C@H](O)CC(N)=O)NC(=O)[C@H]([C@H](O)[C@@H](O)c5ccc(O)c(OS(=O)(=O)O)c5)NC(=O)[C@@H]5C[C@@H](O)CN5C(=O)[C@H]([C@@H](C)O)NC4=O)cc3)no2)cc1` [MICAFUNGIN] (X1-[Orn(4R-OH,5R-OH)]T[Hyp][hTyr(3S-OH,4S-OH,3'-OSO3H)][Gln(3R-OH)][Pro(3S-OH,4S-Me)]; lactam 1-C), the MIC50 (Pichia kudriavzevii) is reported as 0.03 µg/mL (≈ 0.0236 µM), the MIC90 (Pichia kudriavzevii) is reported as 0.06 µg/mL (≈ 0.0472 µM) and the MIC50 (Magnusiomyces capitatus) is reported as > 16 µg/mL. For the same compound, the MIC90 (Magnusiomyces capitatus) was > 16 µg/mL, the MIC50 (Aspergillus) was 0.06 µg/mL (≈ 0.0472 µM) and the MIC90 (Aspergillus) was 0.25 µg/mL (≈ 0.197 µM). For the same compound, the MIC50 [1] was > 16 µg/mL, the MIC90 [1] was > 16 µg/mL and the MIC50 (Coprinellus domesticus) was > 16 µg/mL. The MIC90 (Coprinellus domesticus) was > 16 µg/mL, the MIC50 [2] was 0.03 µg/mL (≈ 0.0236 µM) and the MIC90 [2] was 0.06 µg/mL (≈ 0.0472 µM). For the same compound, the MIC50 (Clavispora lusitaniae) was 0.03 µg/mL (≈ 0.0236 µM), the MIC90 (Clavispora lusitaniae) was 0.03 µg/mL (≈ 0.0236 µM) and the MIC50 (Paecilomyces variotii) was 0.03 µg/mL (≈ 0.0236 µM). For the same compound, the MIC90 (Paecilomyces variotii) was 0.03 µg/mL (≈ 0.0236 µM), the MIC50 [3] was 0.03 µg/mL (≈ 0.0236 µM) and the MIC90 [3] was 0.12 µg/mL (≈ 0.0945 µM). For the same compound, the MIC50 (Aureobasidium pullulans) was 0.03 µg/mL (≈ 0.0236 µM), the MIC90 (Aureobasidium pullulans) was 0.06 µg/mL (≈ 0.0472 µM) and the MIC50 (Lecythophora hoffmannii) was 0.03 µg/mL (≈ 0.0236 µM). For the same compound, the MIC90 (Lecythophora hoffmannii) was 0.06 µg/mL (≈ 0.0472 µM), the MIC50 (Candida orthopsilosis) was 0.03 µg/mL (≈ 0.0236 µM) and the MIC90 (Candida orthopsilosis) was 0.12 µg/mL (≈ 0.0945 µM). For the same compound, the MIC50 (Debaryomyces hansenii) was 0.03 µg/mL (≈ 0.0236 µM), the MIC90 (Debaryomyces hansenii) was 0.12 µg/mL (≈ 0.0945 µM) and the MIC50 (Lomentospora prolificans) was 8 µg/mL (≈ 6.3 µM). For the same compound, the MIC90 (Lomentospora prolificans) was > 16 µg/mL, the MIC50 (Yarrowia lipolytica) was 0.03 µg/mL (≈ 0.0236 µM) and the MIC90 (Yarrowia lipolytica) was 1 µg/mL (≈ 0.787 µM). For the same compound, the MIC50 (Aspergillus terreus) was 0.03 µg/mL (≈ 0.0236 µM), the MIC90 (Aspergillus terreus) was 0.03 µg/mL (≈ 0.0236 µM) and the MIC50 (Fusarium solani) was > 16 µg/mL. For the same compound, the MIC90 (Fusarium solani) was > 16 µg/mL, the MIC50 (Mucor) was > 16 µg/mL and the MIC90 (Mucor) was > 16 µg/mL. The MIC50 [4] was > 16 µg/mL, the MIC90 [4] was > 16 µg/mL and the MIC50 ([Candida] intermedia) was 0.03 µg/mL (≈ 0.0236 µM). For the same compound, the MIC90 ([Candida] intermedia) was 0.12 µg/mL (≈ 0.0945 µM), the MIC50 (Aspergillus flavus) was > 16 µg/mL and the MIC90 (Aspergillus flavus) was > 16 µg/mL. The MIC50 (Naganishia albida) was > 16 µg/mL, the MIC90 (Naganishia albida) was > 16 µg/mL and the MIC50 (Neurospora sitophila) was > 16 µg/mL. For the same compound, the MIC90 (Neurospora sitophila) was > 16 µg/mL, the MIC50 (Beauveria bassiana) was > 16 µg/mL and the MIC90 (Beauveria bassiana) was > 16 µg/mL. For the same compound, the MIC50 (Kluyveromyces marxianus) was 0.03 µg/mL (≈ 0.0236 µM), the MIC90 (Kluyveromyces marxianus) was 0.03 µg/mL (≈ 0.0236 µM) and the MIC50 (Lichtheimia corymbifera) was > 16 µg/mL. For the same compound, the MIC90 (Lichtheimia corymbifera) was > 16 µg/mL, the MIC50 (Candida albicans) was 0.03 µg/mL (≈ 0.0236 µM) and the MIC90 (Candida albicans) was 0.03 µg/mL (≈ 0.0236 µM). The MIC50 (Fennellia nivea) was 0.06 µg/mL (≈ 0.0472 µM), the MIC90 (Fennellia nivea) was 0.25 µg/mL (≈ 0.197 µM) and the MIC50 (Nakaseomyces glabratus) was 0.03 µg/mL (≈ 0.0236 µM). The MIC90 (Nakaseomyces glabratus) was 0.03 µg/mL (≈ 0.0236 µM), the MIC50 (Wickerhamomyces anomalus) was 0.03 µg/mL (≈ 0.0236 µM) and the MIC90 (Wickerhamomyces anomalus) was 0.12 µg/mL (≈ 0.0945 µM). The MIC50 (Hortaea werneckii) was 0.03 µg/mL (≈ 0.0236 µM), the MIC90 (Hortaea werneckii) was 0.06 µg/mL (≈ 0.0472 µM) and the MIC50 (Candida tropicalis) was 0.03 µg/mL (≈ 0.0236 µM). The MIC90 (Candida tropicalis) was 0.03 µg/mL (≈ 0.0236 µM), the MIC50 (Cladosporium) was 0.03 µg/mL (≈ 0.0236 µM) and the MIC90 (Cladosporium) was 0.06 µg/mL (≈ 0.0472 µM). The MIC50 (Rhizopus arrhizus) was > 16 µg/mL, the MIC90 (Rhizopus arrhizus) was > 16 µg/mL and the MIC50 ([Candida] inconspicua) was 0.03 µg/mL (≈ 0.0236 µM). For the same compound, the MIC90 ([Candida] inconspicua) was 0.12 µg/mL (≈ 0.0945 µM), the MIC50 (Fusarium equiseti) was > 16 µg/mL and the MIC90 (Fusarium equiseti) was > 16 µg/mL. The MIC50 (Rhodotorula glutinis) was > 16 µg/mL, the MIC90 (Rhodotorula glutinis) was > 16 µg/mL and the MIC50 (Scedosporium apiospermum) was 0.03 µg/mL (≈ 0.0236 µM). For the same compound, the MIC90 (Scedosporium apiospermum) was > 16 µg/mL, the MIC50 (Candida parapsilosis) was 0.5 µg/mL (≈ 0.394 µM) and the MIC90 (Candida parapsilosis) was 1 µg/mL (≈ 0.787 µM). For the same compound, the MIC50 (Fusarium proliferatum) was > 16 µg/mL, the MIC90 (Fusarium proliferatum) was > 16 µg/mL and the MIC50 (Trichosporon asahii) was > 16 µg/mL. For the same compound, the MIC90 (Trichosporon asahii) was > 16 µg/mL.
